We go through 36 compounds from ChEMBL document CHEMBL4725271, “Design and synthesis of pyrazolo[3,4-d]pyrimidinone derivatives: Discovery of selective phosphodiesterase-5 inhibitors” (Bioorg Med Chem Lett, 2020).

The test system of assay [1] is Corpus cavernosum. The assay can be described thus: Induction of smooth muscle relaxation in male albino rat corpus-cavernosum assessed as reduction in phenylephrine-induced contraction relative to sildenafil. It counts as functional. The essentials:
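Isolated penile corpus cavernosum strips from adult male albino rats anaesthetized with sodium pentobarbital (50mg/kg, i.v.), held in Krebs-Henseleit solution at 37°C aerated with carbogen under 1g initial tension. Equilibrated ~90 min with solution renewed every 15 min. Cumulative concentration-response curves in phenylephrine-contracted tissue, recorded isometrically.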

Assay [2] deals with Corpus cavernosum. The assay can be described thus: Induction of smooth muscle relaxation in male albino rat corpus-cavernosum assessed as reduction in phenylephrine-induced contraction. The format is functional, tissue-based.
Assay [3] deals with cGMP-specific 3',5'-cyclic phosphodiesterase (Homo sapiens, UniProt O76074). The assay can be described thus: Inhibition of PDE5 (unknown origin).

As for `CCCCOc1ccccc1-c1nc2c(cnn2-c2ccccc2)c(=O)[nH]1`, the Emax (in general, the maximal effect, on the per cent scale that the assay sets) in assay [1] stood at 170%. The EC50 (commonly the concentration giving half of the maximal effect) in assay [2] was 630 nM. Regarding `O=c1[nH]c(CNc2ccccc2O)nc2c1cnn2-c1ccc(Br)cc1`, the Emax in assay [1] turned out to be 133%. Further, the EC50 in assay [2] is 5050 nM.

`O=c1[nH]c(CNc2ccccc2O)nc2c1cnn2-c1ccccc1`: in assay [1], the Emax is 125%. In addition, in assay [2], the EC50 is 250 nM. For the compound `COc1ccc(CNc2nc(OCc3ccccn3)ncc2C(=O)OCc2ncccn2)cc1Cl`, in assay [3], the IC50 (commonly the point on the concentration scale where inhibition reaches its midpoint) worked out at 4.2 nM. For the compound `COCCCNC(=O)c1cnc(OCc2ccccn2)nc1NCc1ccc(OC)c(Cl)c1`, in assay [3], the IC50 was 15 nM. `COc1ccc(CNc2nc(OCc3ccccn3)ncc2C(=O)OCc2ccccn2)cc1Cl` showed an IC50 in assay [3] of 2.1 nM. `COc1ccc(CNc2nc(N3CCCC[C@H]3CO)ncc2C(=O)NCc2ccccn2)cc1Cl` had an IC50 in assay [3] of 54 nM. In the case of `COc1ccc(CNc2nc(N3Cc4ccccc4C[C@@H]3CO)ncc2C(=O)NCc2ccccn2)cc1Cl`, in assay [3], the IC50 amounted to 6.5 nM.

In assay [3], `COc1ccc(CNc2nc(OCc3ccccn3)ncc2C(=O)NCCN2CCOCC2)cc1Cl` gave an IC50 of 5.6 nM.

In assay [3], `COc1ccc(CNc2nc(N3CCC[C@H]3CO)ncc2C(=O)NC[C@@H]2CN(C)CCO2)cc1Cl` returned an IC50 of 6.1 nM. Still for that read-out and setting: the figure for `COc1ccc(CNc2nc(N3CCC[C@H]3CO)ncc2C(=O)NCCCO)cc1Cl` is 6.6 nM.

With `CCCCOc1ccccc1-c1nc2c(cnn2-c2ccc(Br)cc2)c(=O)[nH]1`, in assay [1], the Emax is 160%. In addition, in assay [2], the EC50 is 4.89 nM. Take `O=C(O)c1ccccc1OCc1nc2c(cnn2-c2ccccc2)c(=O)[nH]1`: the EC50 in assay [2] is 223 nM. In the case of `CCCOc1ccccc1-c1nc2c(cnn2-c2ccccc2)c(=O)[nH]1`, the Emax in assay [1] worked out at 150%. Moreover, the concentration giving a half-maximal response (EC50) in assay [2] is 234 nM. Take `COc1ccc(CNc2nc(N3CCC[C@@H]3CO)ncc2C(=O)NCc2ccccn2)cc1Cl`: the IC50 in assay [3] was 1.2 nM. For the compound `O=c1[nH]c(-c2ccccc2O)nc2c1cnn2-c1ccccc1`, in assay [1], the Emax came to 93%. For the same compound, the EC50 in assay [2] was 500 nM. Take `COc1ccc(CNc2nc(OCc3ccccn3)ncc2C(=O)N[C@H]2CC[C@@H](O)CC2)cc1Cl`: 3.5 nM corresponded to half-maximal inhibition in assay [3] (IC50). With `COC(=O)c1ccccc1OCc1nc2c(cnn2-c2ccccc2)c(=O)[nH]1`, the Emax in assay [1] worked out at 130%. In addition, the EC50 in assay [2] is 100 nM. `COc1ccc(CN=c2[nH]c(N3CCC[C@H]3CO)ncc2C(=O)NCc2ncccn2)cc1Cl` (stereo in doubt; T5): the IC50 in assay [3] stood at 25 nM. Turning to `Nc1ccccc1NCc1nc2c(cnn2-c2ccc(Br)cc2)c(=O)[nH]1`, the Emax in assay [1] amounted to 148%. The EC50 in assay [2] was 707 nM. With `Nc1ccccc1NCc1nc2c(cnn2-c2ccccc2)c(=O)[nH]1`, the Emax in assay [1] came to 113%. For the same compound, the EC50 in assay [2] is 6800 nM.

As to `COc1ccc(CNc2nc(N3CCCC[C@H]3CO)ncc2C(=O)NCc2ncccn2)cc1Cl`, in assay [3], the IC50 worked out at 63 nM. `COc1ccc(CNc2nc(OCc3ccccn3)ncc2C(=O)NCCCO)cc1Cl` returned an IC50 in assay [3] of 13 nM. The compound `COc1ccc(CNc2nc(OCc3ccccn3)ncc2C(=O)Nc2ncccn2)cc1Cl` gave a 50% inhibitory concentration (IC50) in assay [3] of 12 nM. On to `COc1ccc(CN=c2[nH]c(N3CCC[C@H]3CO)ncc2C(=O)NCc2ncccn2)cc1Cl` (stereo in doubt; T6), for which, in assay [3], the IC50 was found to be 5.2 nM. Turning to `CCCOc1ccccc1-c1nc2c(cnn2-c2ccc(Br)cc2)c(=O)[nH]1`, the Emax in assay [1] was 140%. Besides, the EC50 in assay [2] is 830 nM. For `O=c1[nH]c(-c2ccccc2O)nc2c1cnn2-c1ccc(Br)cc1`, in assay [1], the Emax came to 167%. The EC50 in assay [2] was 338 nM. In turn, `COc1ccc(CNc2nc(N3CCO[C@H](CO)C3)ncc2C(=O)NCc2ccccn2)cc1Cl` registered an IC50 in assay [3] of 32 nM. Consider `CC(C)Oc1ccccc1-c1nc2c(cnn2-c2ccccc2)c(=O)[nH]1`, for which the Emax in assay [1] is 130%. Further, the EC50 in assay [2] is 500 nM. As for `COc1ccc(CNc2nc(N3CCC[C@H]3CO)ncc2C(=O)N[C@H]2CC[C@H](O)CC2)cc1Cl`, in assay [3], half-maximal inhibition (IC50) was put at 1.8 nM.

`COc1ccc(CNc2nc(OCc3ccccn3)ncc2C(=O)NCCCCO)cc1Cl` registered an IC50 in assay [3] of 12 nM. In assay [3], `COc1ccc(CNc2nc(N3CCC(O)CC3)ncc2C(=O)NCc2ccccn2)cc1Cl` gave an IC50 of 59 nM. With `CC(C)Oc1ccccc1-c1nc2c(cnn2-c2ccc(Br)cc2)c(=O)[nH]1`, in assay [2], the EC50 was 280 nM. Compound `COc1ccc(CN(C)c2nc(OCc3ccccn3)ncc2C(=O)NCc2ccccn2)cc1Cl` displayed an IC50 in assay [3] of 85 nM. As to `COc1ccc(CNc2nc(OCc3ccccn3)ncc2C(=O)NCc2ccccn2)cc1Cl`, the IC50 in assay [3] came to 2.7 nM. On the same count and under the same terms, the figure for `COc1ccc(CNc2nc(N(C)CCO)ncc2C(=O)NCc2ccccn2)cc1Cl` is 32 nM.
